# Source: PubChem BioAssay (several laboratories)
# Hits are enriched below; roughly 3.1% of the tested compounds scored in any of these assays.
# HSP90 refold inh = HSP90 refolding inhibition in rabbit reticulocyte lysate | luciferase refolding luminescence, 3 h | inhibition, % at 5.6 µM | 290,000 compounds, 0.91% hits;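 active means inhibition above the screen-wide mean plus 3 SD, computed separately per campaign, cut at about 16% in these data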;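 further: 0% = DMSO wells and 100% = 60 µM geldanamycin wells; inhibitors lower the luminescence because luciferase stays unfolded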
# HKDC1 inhibitor = HKDC1 (human) hexokinase inhibition | Q2TB90 | recombinant HKDC1, G6PDH/diaphorase resazurin coupled fluorescence | AID 493160 | inhibition, % at 20 µM | 340,000 compounds, 0.16% hits;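 active means inhibition above about 35% when tested at 20 µM, limit read from the data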;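 further: plate controls were DMSO wells with enzyme for no effect and DMSO wells lacking enzyme for full effect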
# Target sequence (Q2TB90 whole entry, looked up): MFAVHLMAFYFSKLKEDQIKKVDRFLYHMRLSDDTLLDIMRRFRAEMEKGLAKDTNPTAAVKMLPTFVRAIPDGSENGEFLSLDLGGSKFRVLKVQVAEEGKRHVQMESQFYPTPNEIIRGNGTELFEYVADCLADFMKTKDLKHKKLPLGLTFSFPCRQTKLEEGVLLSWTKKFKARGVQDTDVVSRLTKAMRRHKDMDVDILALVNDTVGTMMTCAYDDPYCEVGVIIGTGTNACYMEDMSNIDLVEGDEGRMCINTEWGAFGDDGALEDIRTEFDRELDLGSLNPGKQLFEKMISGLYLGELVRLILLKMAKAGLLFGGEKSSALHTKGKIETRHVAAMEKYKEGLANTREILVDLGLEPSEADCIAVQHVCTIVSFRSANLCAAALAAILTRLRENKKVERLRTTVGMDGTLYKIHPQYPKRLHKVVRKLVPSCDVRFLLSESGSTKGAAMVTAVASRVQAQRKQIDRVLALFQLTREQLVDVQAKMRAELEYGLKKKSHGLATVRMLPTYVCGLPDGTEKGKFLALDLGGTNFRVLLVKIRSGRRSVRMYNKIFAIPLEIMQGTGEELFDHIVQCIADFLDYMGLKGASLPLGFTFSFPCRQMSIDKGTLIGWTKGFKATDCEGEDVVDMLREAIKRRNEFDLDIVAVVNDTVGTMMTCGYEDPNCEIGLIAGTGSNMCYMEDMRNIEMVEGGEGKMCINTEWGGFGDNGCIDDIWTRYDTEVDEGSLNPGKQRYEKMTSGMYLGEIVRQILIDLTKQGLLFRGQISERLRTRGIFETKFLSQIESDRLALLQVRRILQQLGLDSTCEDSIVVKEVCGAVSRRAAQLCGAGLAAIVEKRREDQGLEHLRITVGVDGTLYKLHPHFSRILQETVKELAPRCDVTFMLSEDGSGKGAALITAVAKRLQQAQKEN
#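 Assay system – recombinant HKDC1 (HK5) hexokinase enzyme, produced in-house · Input – HKDC1 at 5 µg/mL · Reagent – glucose plus 1 mM ATP as hexokinase substrates · Timing – 90 min reaction incubation at room temperature, dark · Measured by – G6PDH/diaphorase-coupled fluorescence, 1 mM NADP, 100 µM resazurin, 525/613 nm · Benchmarks – DMSO-enzyme wells negative, buffer-substituted wells positive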
# TbHK1 inh = blocks Trypanosoma brucei hexokinase 1 activity; 220,000 compounds, 0.11% hits; AID 1430; inhibition, % at 10 µM; recombinant TbHK1, G6PDH-coupled NADH A340;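 active means inhibition of 50% or more in the single-dose primary screen; inactive means inhibition below 50%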
# Hsp70 activator = Hsp70 transcriptional activation, primary screen | HeLa Hsp70 promoter luciferase reporter, luminescence; scaled: vehicle 0, proteasome-inhibitor control 100% | activation, % at 10 µM | 200,000 compounds, 0.04% hits;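 active means activation above the mean across all tested compounds plus 3 SD, cutoff set per campaign, cut at about 5.5% in these data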;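 further: 100% = MG132 at 30 µM as the positive control and 0% = DMSO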
# HSF1 activator = increases HSF-1 driven luciferase reporter signal | NIH3T3-HGL HSF-1 luciferase reporter, MG132, 8 h; 100% = twice DMSO control signal | activation, % at 9 µM | 300,000 compounds, 1.7% hits | AID 504408;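 active means mean replicate activation of at least 50% with a set share of replicates each reaching 50%; inconclusive means only one of those two conditions met; inactive means mean below 50% and too few replicates reaching it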;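 further: 0% = median of the neutral control wells and 100% = twice that signal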
# HSF1 inh = HSF1 inhibition; NIH3T3-HGL HSE-luciferase, MG132-induced, luminescence 8 h; hits give low values; activity change, negative = inhibition, % at 7.5 µM (by protocol); AID 2098; 300,000 compounds, 0.77% hits;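 active means more than half of replicate wells show activity change below -50%, luminescence cut by over half; inconclusive means some wells, but at most half, below -50%; inactive means no replicate well below -50%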;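 further: luciferase reports HSF-1 transcriptional activity via heat shock element; 0% = median of DMSO wells and -100% = zero luminescence signal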
# HSP90 confirm = confirmation of HSP90 inhibitors. 2,300 compounds, 64% hits. rabbit reticulocyte lysate, luciferase refolding luminescence, 3 h. inhibition, % at 5.9 µM. shares compounds with HSP90 refold inh; in the data active means inhibition above about 18%;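 further: 0% = vehicle wells and 100% = reference inhibitor wells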
# FLuc counter = counter-screen for HSP90 inhibitors: inhibitors of firefly luciferase; shares compounds with HSP90 refold inh; 2,300 compounds, 48% hits; inhibition, % at 5.9 µM; purified native firefly luciferase, luminescence;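 active means inhibition above the mean inhibition of all tested sample wells plus 3 SD, cut at about 10% in these data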;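 further: 0% = DMSO with luciferase and 100% = wells lacking luciferase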
# Numbers without * were called inactive; ? = inconclusive; · = no result given.
SMILES,HSP90 refold inh,HKDC1 inhibitor,TbHK1 inh,Hsp70 activator,HSF1 activator,HSF1 inh,HSP90 confirm,FLuc counter
CCCCN=C1NN=C(c2ccc(C)c(C)c2)CS1,-1,-30,3,0,23,14,·,·
S=C1NC(c2ccccc2)=NCN1c1ccccc1,1,1,-7,0,43,18,·,·
C[C@]12c3[nH]c4ccccc4c3CCN1C(=O)C(CC(=O)NCCCn1ccnc1)C[C@@H]2C(=O)N1CCOCC1 (some centres not stated),·,-6,·,·,·,·,·,·
COc1cc(/C=N/Nc2nc3ccccc3[nH]c2=O)ccc1O,3,-11,-25,0,-28,-9,·,·
Cc1oc(-c2nc3ccccc3n2C)cc1C(=O)c1ccccc1,17*,9,-3,-1,5,-3,57*,46*
N#Cc1ccc(COC(=O)CC(NC(N)=O)c2ccc(Cl)cc2)cc1 (configuration not stated),-3,-3,·,·,14,1,·,·
COc1ccc(OCC(=O)Nc2ccc(NC(=O)c3ccccc3Cl)c(OC)c2)cc1,6,1,·,·,-7,-1,·,·
Cc1cc(C(=O)N/N=C/c2ccc(O)c(O)c2O)c(C)n1-c1ccccc1,17*,18,-7,0,-12,-21,2,-20
COC(=O)[C@@H](c1ccccc1)N(C)S(=O)(=O)c1cccc(S(=O)(=O)N(C)[C@@H](C(=O)OC)c2ccccc2)c1,22*,8,·,·,16,1,12,-8
CC(C)(C)c1ccc(C(=O)O/N=C(\N)c2ccccn2)cc1,73*,-4,·,·,-90,-89*,64*,83*
COc1ccc2c(c1)c(/C=N/Nc1ccc(C(=O)O)cc1)c(C)n2C,30*,4,-15,·,-46,-40,41*,35*
Cc1csc(N/N=C/c2ccccn2)n1,48*,-13,-20,0,3,-10,53*,38*
O=C(NC(=S)Nc1cc(C(F)(F)F)ccc1Cl)c1ccccc1,-4,1,-8,0,20,3,·,·
Cc1cccc(C(=O)n2c(=S)nc3cc(C)ccn32)c1,18*,14,-23,·,-16,-17,57*,47*
O=C(Nc1ccccc1)C1=C[C@H](C2CCCCC2)C[C@H](OCCCCO)O1,·,-1,·,·,-45,-39,·,·
CC(=O)Nc1cccc(NC(=O)COc2ccccc2C)c1,0,6,·,·,30,4,·,·
Cc1ccc2nc(-c3cc(-c4ccccc4)no3)cn2c1,25*,1,-20,·,9,2,69*,58*
Cc1cc(C)c(C#N)c(Nc2ccc(F)cc2)n1,0,0,·,·,1,-6,·,·
Cc1cccc(NC(=O)CSc2nc3ccc(NC(=O)CSc4nnnn4-c4ccccc4)cc3s2)c1C,55*,·,12,0,·,·,22*,-9
O=C(O)CC1(CC(=O)Nc2ccccc2Br)CCCC1,·,-5,·,·,14,6,·,·
CC(C)(C)C(=O)Nc1cc2nn(-c3ccccc3)nc2cc1Cl,80*,1,0,0,·,·,85*,85*
CCOC(=O)C1CCCN(CC(=O)Nc2c(C(=O)OC)[nH]c3ccc(C)cc23)C1 (configuration not stated),2,1,-4,0,37,18,·,·
COc1cccc(-n2nnc3c(=O)n(Cc4ccc(Cl)cc4)cnc32)c1,1,-13,-2,0,3,5,·,·
O=S(N1CCCCC1)C12CC3CC(CC(C3)C1)C2 (configuration not stated),40*,16,1,0,-5,-6,-3,-6
COCCNC(=O)C(c1ccc(C)cc1)N(C(=O)CCC(=O)Nc1ccccn1)C1CCCCC1 (configuration not stated),-3,2,·,·,-3,-1,·,·
SMILES,HSP90 refold inh,HKDC1 inhibitor,TbHK1 inh,Hsp70 activator,HSF1 activator,HSF1 inh,HSP90 confirm,FLuc counter
N#CC1=C(N)Oc2n[nH]c(-c3cccs3)c2C1c1ccsc1 (configuration not stated),21*,8,1,0,-6,-1,4,1
CCOC(=O)c1cc(S(=O)(=O)N2CCN(C3CCCCC3)CC2)cn1C,2,-4,·,·,-4,0,·,·
CC(C)c1ccc(-n2cccc2/C=C2/C(=N)N3C=CSC3=NC2=O)cc1,32*,-9,10,0,-9,-8,22*,3
Nc1nc(C(=O)N2CCOCC2)nn1S(=O)(=O)c1ccc(Cl)cc1,2,-3,1,-1,15,-1,·,·
CCCOc1ccc(/C=N/Nc2cccc([N+](=O)[O-])c2)c(O)c1,1,-8,-7,0,6,17,·,·
O=C(Nc1ccc(S(=O)(=O)Nc2cnc3ccccc3n2)cc1)c1ccc(Cl)c([N+](=O)[O-])c1,-3,2,·,·,2,2,·,·
N/C(=N\OC(=O)/C=C/c1ccc(Br)cc1)c1ccccn1,10,10,31,0,28,6,·,·
Cc1ccnc(NC(=O)/C=C/c2ccccc2Cl)c1,35*,-3,-4,0,30,0,58*,47*
Cc1ccc(C(=O)NCCn2cc(SCC(=O)Nc3cc(C)on3)c3ccccc32)cc1,29*,6,7,0,-44,-39,31*,7
O=C1C(Cl)=C(NCCc2ccccc2)C(=O)N1CCc1ccccc1,-8,-4,2,0,44,22,·,·
Cc1cc(C2=NNC(=NC3CC3)SC2)c(C)n1-c1ccccc1F,36*,-21,-16,-1,-68,-68*,85*,76*
COc1ccc(CCNC(=O)c2nnn(-c3ccc4c(c3)OCCO4)c2N)cc1OC,29*,3,2,0,-78,-76*,64*,66*
COc1ccc(C(=O)OCCOc2ccccc2C(C)=O)c(O)c1,28*,6,4,0,3,-3,7,-4
CSc1nc2ccc(NC(=O)c3ccccn3)cc2s1,41*,-4,·,·,17,15,62*,57*
COc1ccc(OC)c2c1C(=O)c1ccccc1C2=O,-1,19,10,0,-2,5,·,·
O=[N+]([O-])c1ccc2nc(/C=C/c3ccc(Cl)cc3)[nH]c2c1,28*,-3,-21,0,-27,-23,6,1
CCn1c(SCC(=O)Nc2ccccc2OC)nc2ccccc2c1=O,-2,-6,8,0,·,·,·,·
O=C1CC/C=C\C[C@@H](CC(=O)N(CCO)Cc2ccccc2)C(=O)N[C@H](Cc2c[nH]c3ccccc23)CO1,·,-3,·,·,·,·,·,·
COc1ccc(/C=C(\CC(=O)O)c2nc3ccccc3s2)cc1O,-1,6,-18,0,11,-3,·,·
CCOc1cc(CN2CCN(CCc3ccccc3)C(CCO)C2)ccc1OC (configuration not stated),27*,1,-8,0,-23,-8,-3,-6
O=C(/C=C/Nc1ccc(F)cc1Br)c1ccccc1,19*,-10,-4,0,-71,-66*,89*,82*
CC(=O)N/N=C\c1cccc(OC/C=C/c2ccccc2)c1,21*,3,·,·,·,·,19*,-13
Cc1ccc(Cl)c(OCC(=O)Nc2cc(S(=O)(=O)N3CCOCC3)ccc2N2CCCC2)c1,-2,6,·,·,15,7,·,·
